MC4R barr agon = MC4R agonists recruiting beta-arrestin, primary screen, cell-based, luminescence, agonist arm of biased-ligand search; Melanocortin receptor 4 (Homo sapiens), P32245; U2OS MC4R beta-arrestin complementation; percent of melanotan II response, DMSO zero; activation, % at 8.9 µM; 360,000 tested, 0.98% active; AID 540308, 2011;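 active = activation above a per-plate cutoff, the mean activation of sample wells on that plate plus 3 SD, cut at about 8% in these data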
Target sequence (P32245 whole entry, looked up): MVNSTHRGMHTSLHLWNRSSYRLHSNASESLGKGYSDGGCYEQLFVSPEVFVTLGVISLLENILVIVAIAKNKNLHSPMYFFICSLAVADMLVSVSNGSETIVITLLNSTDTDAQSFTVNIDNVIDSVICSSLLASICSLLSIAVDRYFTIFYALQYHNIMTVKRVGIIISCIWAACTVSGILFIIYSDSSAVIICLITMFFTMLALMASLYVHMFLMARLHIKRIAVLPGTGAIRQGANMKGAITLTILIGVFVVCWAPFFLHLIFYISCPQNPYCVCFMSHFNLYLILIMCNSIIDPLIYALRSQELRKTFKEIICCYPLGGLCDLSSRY
TAG inh = inhibitors of triacylglycerol accumulation, primary screen, cell-based, uHTS, fluorescence, H9c2 | inhibition, % at 12.5 µM | H9c2 cells, Nile Red lipid (TAG) fluorescence; cells loaded with 200 µM oleic acid | 230,000 tested, 0.66% active | AID 651582, 2012;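 active = pattern-corrected inhibition of lipid staining of at least 50% with the nuclear-stain viability signal not falling by more than 50%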;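 also: 0% = DMSO wells and 100% = triacsin C control wells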
MC4R antag cAMP = MC4R antagonists of cAMP signaling, primary screen, cell-based, TR-FRET, antagonist arm of biased-ligand search. Melanocortin receptor 4 (Homo sapiens), P32245. MC4R-expressing cells, MTII-stimulated cAMP, LANCE TR-FRET. inhibition, % at 6.5 µM. 360,000 tested, 0.48% active;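 active = inhibition above its plate's cutoff, the mean of tested wells on that plate plus 3 SD, cut at about 29% in these data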;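 also: 0% = Melanotan II alone and 100% = Melanotan II plus saturating MCL0020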
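Material: human MC4R-expressing U2OS cells. Probe or stimulus: Melanotan II challenge. Dosing: 6.5 µM single dose. Times: 30-min compound, 1-h challenge, 1-h detection, room temperature. Technique: TR-FRET with Eu-cAMP and labeled anti-cAMP, 671 nm. Replication: singlicate.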
aDG glyco act = activators of alpha-DG glycosylation, primary screen, uHTS, Pro5-aDG cells, AlphaScreen; AID 624168, 2012; alpha-DG glycosylation AlphaScreen (IIH6); 0% Pro5, 100% B10-LARGE cell signal; activation, % at 10 µM; 360,000 tested, 0.22% active;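 active = activation of at least 8% versus controls, or a plate z-score of at least 8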;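 also: Pro5 are CHO cells carrying HIG-tagged alpha-DG that lacks glycosylation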
NTR1 agonist = agonists of human NTR1, primary screen, imaging, U2OS cells, beta-arrestin-GFP, high content; activation, % at 20 µM; NTR1-U2OS beta-arrestin-GFP spot imaging, agonist mode; 330,000 tested, 0.17% active;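 active = activation at or above 40% of the spot to cytoplasm intensity ratio, with at least 20 cells analyzed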;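 also: 0% = DMSO without peptide and 100% = 100 nM NTR1 peptide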
Tb MetRS inh = T. brucei MetRS inhibitors, primary screen, biochemical, luminescence; AID 624268, 2012; inhibition, % at 11.9 µM; 360,000 tested, 0.4% active; purified T. brucei MetRS, ATP depletion, Kinase-Glo luminescence; methionyl-tRNA synthetase (Trypanosoma brucei brucei);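 active = inhibition above a per-plate cutoff of the control wells' mean inhibition plus 3 SD, cut at about 5.5% in these data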;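 also: 0% = DMSO wells median and 100% = median of wells with control inhibitor compound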
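Measured by: Kinase-Glo luciferase luminescence reporting remaining unconsumed ATP. Material: purified T. brucei MetRS enzyme. Doses: 11.9 µM compound single dose, 0.9% DMSO. Medium: HEPES buffer containing pyrophosphatase, BSA, spermine, DTT. Times: 15 min preincubation, 2 h reaction, all 25 °C. Reagent: methionine, ATP and bulk E. coli tRNA.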
aDG conf = alpha-DG glycosylation enhancers, retest, confirmation, single concentration, Pro5-aDG cells | shares compounds with aDG glyco act | IIH6 AlphaLISA; scaled to LARGE-overexpressing B10 cells as 100% | activation, % at 10 µM (by protocol) | 600 tested, 17% active;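 active = activation of at least 7% in one or more replicates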;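 also: cells exposed to compound for two days before detection; 0% = DMSO-treated Pro5 cells and 100% = DMSO-treated B10-LARGE cells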
Starred values were filed as active, the others as inactive; / = no result shown. Sampled rows, rich in hits. Any-hit rate of the full collection: about 2.4%.

SMILES	MC4R barr agon	TAG inh	MC4R antag cAMP	aDG glyco act	NTR1 agonist	Tb MetRS inh	aDG conf
NS(=O)(=O)c1ccc(NC(=O)COC(=O)COc2ccc3ccccc3c2)cc1	0	7	8	0	1	2	/
CC(=O)c1c(C)[nH]c(C(=O)OCCCCN2C(=O)c3ccccc3C2=O)c1C	0	-34	1	6.9*	1	0	2
COCCn1c(SCC#N)nnc1-c1ccc(OC)cc1	1	/	-8	4.7*	0	-1	0
Cc1cc(C)cc(NC(=O)C2CCCN(S(=O)(=O)c3c(C)noc3C)C2)c1 (configuration not stated)	-2	/	6	3.1*	0	0	0
O=C(c1ccccc1)c1sc(Nc2ccc3c(c2)OCO3)nc1-c1ccccc1	/	/	/	0	/	1	/
Cc1ccc(S(=O)(=O)N2CCOCC2)cc1C(=O)NC1CCCCC1	1	/	-1	50*	-2	0	-1
Clc1ccccc1Nc1nc(NCc2ccccc2)nc2ccsc12	6	-42	10	6.4*	/	0	0
CC(OC(=O)c1ccc(Cl)nc1)C(=O)NCc1ccc2c(c1)OCO2 (configuration not stated)	0	-12	1	7.2*	2	0	-1
COc1ccccc1CCC(=O)Nc1ccc2c(c1)c(=O)n(C)n2C	-1	16	7	0	/	0	/
Cc1ccc(NC(=O)CSc2nc3c(c(=O)[nH]2)CCC3)c(C)c1	-1	/	-3	7.4*	-1	0	2
O=C(Nc1c(-c2ccc(Cl)cc2)[nH][nH]c1=O)c1ccc(Br)cc1	/	/	/	0	/	0	/
COc1ccc(C(=O)NC(=S)N2CCCCC2)cc1	1	/	-5	3.6*	0	-2	-1
Cc1cccnc1CCNC(=O)CCc1nnc(CCc2ccccc2)o1	-3	-14	3	3.3*	-1	0	1
COC(=O)[C@@]12C[C@@H](CC(=O)N3CCOCC3)C(=O)N(Cc3ccccc3)C1=CCC(C)(C)C2	/	/	/	0	/	0	/
O=C(c1ccc([N+](=O)[O-])o1)N1CCN(c2nc3ccc(F)cc3s2)CC1	-4	17	18	5.1*	2	0	1
O=C(NCc1ccccc1)C1C(=O)Nc2ccccc2C(=O)N1c1ccc2c(c1)OCCO2 (configuration not stated)	/	/	/	0	/	-1	/
Cc1ccc(CS(=O)Cc2ccc(C(=O)NCc3cccs3)o2)cc1 (configuration not stated)	-1	/	-2	6.1*	-1	0	0
c1ccc(C2=NN(c3ccccc3)CC2)cc1	2	-6	4	0	3	-1	/
CCc1cc(-c2nnn(CCC3COCCO3)c2CC)cc(CC)c1-c1cn(Cc2ccc3ccccc3c2)nn1 (configuration not stated)	-3	-21	13	0	/	0	/
O=C(CCN1CCCCC1)c1ccccc1	-1	/	4	4.7*	-2	-1	0
CC(C)c1ccc(-c2cc(C(=O)N3CCOCC3)c3cc(Br)ccc3n2)cc1	-2	-28	10	4.6*	9	0	9.4*
CCN1C(=O)[C@H]2[C@@H](c3ccc(-c4ccc5c(c4)OCO5)cc3)N[C@@](Cc3ccccc3)(C(=O)OC)[C@H]2C1=O	1	-1	4	0	-2	0	/
CCCCNC(=O)C1C(c2ccc(OC)cc2)=Nc2ccccc2N1C(=O)c1cccnc1 (configuration not stated)	/	/	/	1	/	0	/
Cc1cccc(OCC(=O)N/N=C/c2cn[nH]c2-c2ccc(Cl)c(Cl)c2)c1	4	26	15	1	15	0	/
